Screens from PubChem.
MPTP inh: inhibitors of mitochondrial permeability transition pore; AID 602449; inhibition, % at 10 µM; isolated mouse mitochondria, Ca2+ swelling absorbance, 30 min; 360,000 compounds, 1.4% hits;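 active = inhibition of 50% or more, scaled per plate between neutral and stimulator controls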
V-ATPase pH: alters yeast V-ATPase proton transport; response, % at 10 µM; S. cerevisiae, pHLuorin cytosolic pH fluorescence; 350,000 compounds, 0.37% hits; in the data active = response mostly above about 7.3%, no sharp cut-off; inactive = mostly below about 5.4%; also: actives read high
rCAG RNA binder: binds r(CAG) RNA repeats. r(CAG) RNA repeat, TO-PRO-1 dye displacement fluorescence. inhibition, % at 3 µM. 370,000 compounds, 1.3% hits. AID 651821;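 active = inhibition above the plate cutoff, the mean of all test compounds on that plate plus 3 SD, cut at about 35% in these data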;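 also: higher means more dye released from RNA so lower well fluorescence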
B2AR ag: agonists of human beta-2 adrenergic receptor inducing internalization | Am2.2-beta2AR cells, FAP receptor internalization, flow cytometry | response, % (test concentration not listed) | AID 504454 | 340,000 compounds, 0.43% hits | P07550;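 active = response above a set limit, near 3 SD of response in nonfluorescent compounds, cut at about 42% in these data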
Target sequence (P07550 whole entry, looked up): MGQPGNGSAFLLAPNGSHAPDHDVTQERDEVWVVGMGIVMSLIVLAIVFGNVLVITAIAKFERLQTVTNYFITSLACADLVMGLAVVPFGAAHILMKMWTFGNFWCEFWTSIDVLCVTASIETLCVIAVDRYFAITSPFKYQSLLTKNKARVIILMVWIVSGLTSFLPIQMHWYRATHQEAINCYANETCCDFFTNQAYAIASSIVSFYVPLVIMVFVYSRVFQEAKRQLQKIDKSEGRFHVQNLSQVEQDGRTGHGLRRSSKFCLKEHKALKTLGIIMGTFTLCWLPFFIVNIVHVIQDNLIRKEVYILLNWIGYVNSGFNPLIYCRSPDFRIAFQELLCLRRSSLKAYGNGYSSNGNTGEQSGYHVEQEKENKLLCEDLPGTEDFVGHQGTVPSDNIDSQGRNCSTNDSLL
Granule exo inh: lytic granule exocytosis inhibition. TALL-104 LAMP-1 surface exposure, flow cytometry; cells stimulated with thapsigargin and PMA. inhibition, % at 10 µM. 360,000 compounds, 0.66% hits;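 active = inhibition above about 55%, limit read from the data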
T cell HTS: modulates CD8 T cell binding to vesicles. 330,000 compounds, 0.068% hits. 2C CD8+ T cell-vesicle binding, flow cytometry; hits give low values. AID 2052. response (vesicle binding), % at 7 µM;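 active = response, share of CD8 T cells binding vesicles, and their 90th percentile fluorescence all below set limits, cut at about 80% in these data, passing the limit was not always enough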;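 also: values below 100% mean blocked vesicle binding to the CD8+ T cells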
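Assay system: 2C TCR transgenic mouse naive CD8+ T cells, MACS-purified | Read-out: CD8+ gate FL2 mean fluorescence as % of same-row positive control | Signal: High-throughput flow cytometry with anti-B7-1 and anti-CD8 staining | Timing: Binding step 1.5 h, 37 °C, antibody labelling 20 min, ice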
rCAG bind conf: r(CAG) RNA repeat binding, confirmation | shares compounds with rCAG RNA binder | TO-PRO-1 dye displacement fluorescence | inhibition, % at 3 µM | 4,300 compounds, 70% hits;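 active = inhibition above a per-plate cutoff, the mean inhibition of sample wells plus 3 SD, cut at about 35% in these data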;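 also: loss of TO-PRO-1 fluorescence as compound displaces dye from 1x1 AA loop RNA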
dCAG dye counter: DNA CAG dye complex inhibition counter-screen | shares compounds with rCAG RNA binder | d(CAG) DNA oligo TO-PRO-1 dye displacement, fluorescence | inhibition, % at 3 µM | 4,300 compounds, 94% hits | AID 652068;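 active = inhibition above its plate's cutoff, the mean test-well inhibition plus 3 SD, cut at about 4.8% in these data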;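 also: hits displace the dye from DNA and so lower well fluorescence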
DNA CAG DR: counter-screen for rCAG binders: inhibitors of DNA CAG TO-PRO-1 complex; shares compounds with rCAG RNA binder; DNA CAG/GTC duplex TO-PRO-1 dye displacement fluorescence; 250 compounds, 20% hits; AID 686960; IC50, µM; in the data active = IC50 below about 10 µM
Each line names hits and unclear results; the compound was inactive in the other large screens (follow-up assays come after a bar, where shown). Compounds with a hit are over-represented: about 3.8% of the library has one in this group of screens.

COc1cccc(NC(=S)NCCC(c2ccccc2)c2ccccc2)c1	none
Cc1ccc(-n2c(O)c(C=Nc3ccccc3-c3n[nH]c(=S)[nH]c3=O)c3ccccc3c2=O)cc1C	rCAG RNA binder 77 (no result: T cell HTS) | rCAG bind conf 81 | dCAG dye counter 48
COc1ccccc1-c1nnc(Nc2nc3c(OC)cccc3s2)o1	rCAG RNA binder 53 | rCAG bind conf 58 | dCAG dye counter 20
COC(=O)C1=C(C)N(Cc2cccc(C(F)(F)F)c2)C(=NCc2ccc(OC)cc2)NC1c1cccc(F)c1 (stereo not drawn)	none (no result: MPTP inh, V-ATPase pH, B2AR ag, Granule exo inh, T cell HTS)
C[C@@H]1COc2cc(Br)ccc2S(=O)(=O)N1Cc1cn(CCC2OCCO2)nn1	none (no result: MPTP inh, V-ATPase pH, B2AR ag, Granule exo inh, T cell HTS)
COC(=O)c1ccc(C(=O)OC)c(NC(=O)Cc2cccs2)c1	rCAG RNA binder 39 (no result: B2AR ag, T cell HTS) | rCAG bind conf inactive | dCAG dye counter 17
O=C(O)COc1ccccc1/C=N/NC(=O)COc1ccc(-c2ccccc2)cc1	rCAG RNA binder 66 | rCAG bind conf 64 | dCAG dye counter 22
O=C(/C=C(\O)c1ccccc1)C(=O)NNC(=O)c1ccccc1	none
Cc1ccc(S(=O)(=O)N2[C@@H](c3ccc(Cl)cc3)C(C(=O)O)=CC[C@H]2c2ccc3c(c2)OCO3)cc1	rCAG RNA binder 54 | rCAG bind conf 60 | dCAG dye counter 23
C=CCN1C(=O)[C@H](CC(=O)NCC2CCCCC2)[C@@]2(C(=O)OCC)CCCC=C12	none (no result: MPTP inh, V-ATPase pH, B2AR ag, Granule exo inh, T cell HTS)
COc1cc(C2C(C#N)=C(N)N(c3ccc(F)cc3)C3=C2S(=O)(=O)CC3)ccc1O (stereo not drawn)	rCAG RNA binder 38 | rCAG bind conf inactive | dCAG dye counter 9.0
CCOC(=O)[C@]12CCCCC/C=C\1N(Cc1ccc(OC)cc1)C(=O)[C@H]2CC(=O)NCc1cccc(C(F)(F)F)c1	none (no result: MPTP inh, V-ATPase pH, B2AR ag, Granule exo inh, T cell HTS)
CC(=O)NS(=O)(=O)c1ccc(NC(=O)c2cc(-c3ccc(C)cc3)nc3ccccc23)cc1	rCAG RNA binder 53 | rCAG bind conf 35 | dCAG dye counter 9.3
O=c1[nH]c(=S)[nH]c2c1C(c1ccc(Br)cc1)c1c([nH]c(=S)[nH]c1=O)O2	V-ATPase pH 146.6, rCAG RNA binder 86.7 (no result: B2AR ag) | rCAG bind conf 83.7 | dCAG dye counter 47.5
CCCC(C(=O)O)n1c(O)c(C=C2N=c3ccccc3=N2)sc1=S (stereo not drawn)	rCAG RNA binder 58 | rCAG bind conf 54 | dCAG dye counter 17
COC(=O)C1=C(C)N(Cc2cccc(C(F)(F)F)c2)C(=NCc2ccc(OC)cc2)NC1c1ccc(F)cc1 (stereo not drawn)	none (no result: MPTP inh, V-ATPase pH, B2AR ag, Granule exo inh, T cell HTS)
COC(=O)c1cc2c(c3c4cc(C)ccc4n(S(=O)(=O)c4cccc(C)c4)c13)C(=O)N(Cc1ccc(N(C)C)cc1)C2	none (no result: MPTP inh, V-ATPase pH, B2AR ag, Granule exo inh, T cell HTS)
O=C(O)COc1ccccc1/C=N/NC(=O)c1cccc(S(=O)(=O)Nc2cccc(Cl)c2)c1	rCAG RNA binder 48 | rCAG bind conf inactive | dCAG dye counter 8.7
Cc1cccnc1NC(=O)Nc1cccc(Cl)c1	none
COC(=O)CN1CCN(C(=O)c2csc(-c3ccccc3)n2)CC1	none (no result: MPTP inh, V-ATPase pH, B2AR ag, Granule exo inh, T cell HTS)
Cc1ccc(NS(=O)(=O)c2cccc(C(=O)NC3CCN(Cc4ccccc4)CC3)c2)cc1	none (no result: T cell HTS)
COc1cc(C=NN2CCN(C(c3ccccc3)c3ccccc3)CC2)cc(OC)c1OC(C)=O	none (no result: MPTP inh, V-ATPase pH, B2AR ag, Granule exo inh, T cell HTS)
COc1ccc(N2CSC3=C(C#N)C(c4cccc(OC)c4OC)CC(=O)N3C2)cc1 (stereo not drawn)	none
Cc1ccc([C@H]2C(C(=O)O)=CC[C@@H](c3ccc4c(c3)OCO4)N2S(=O)(=O)c2ccc(C)cc2)cc1	rCAG RNA binder 63 | rCAG bind conf 61 | dCAG dye counter 22
Cc1c(C(=O)NNC(=S)Nc2ccc(S(N)(=O)=O)cc2)oc2ccccc12	rCAG RNA binder 52 | rCAG bind conf inactive | dCAG dye counter 11
O=C(O)c1ccc(N/N=C/c2ccc(-c3ccc(Br)cc3)o2)cc1	rCAG RNA binder 49 | rCAG bind conf 49 | dCAG dye counter 14
Cc1cc(O)cc(=O)n1-c1ccc(Cl)c(C(F)(F)F)c1	none (no result: MPTP inh, V-ATPase pH, B2AR ag, Granule exo inh, T cell HTS)
CC(=Cc1ccccc1)C=C1SC(=S)N(CCCC(=O)Nc2ccc(C(=O)O)c(O)c2)C1=O	rCAG RNA binder 93 (no result: V-ATPase pH, B2AR ag, T cell HTS) | rCAG bind conf 92 | dCAG dye counter 76
O=C(NC1CCN(Cc2ccccc2)CC1)c1ccccc1Cl	none
CCOC(=O)C1=C(CC)Nc2ccccc2N/C1=N\S(=O)(=O)c1ccc(C(=O)OCC)cc1	rCAG RNA binder 41 | rCAG bind conf 40 | dCAG dye counter 9.1
Cc1nc2ccc(NC(=O)c3cc([N+](=O)[O-])cc([N+](=O)[O-])c3Cl)cc2s1	rCAG RNA binder 94 | rCAG bind conf 55 | dCAG dye counter 22
O=C(O)COc1ccccc1/C=N/NC(=O)CSc1nc2ccccc2n1Cc1ccc(Cl)cc1	rCAG RNA binder 60 | rCAG bind conf 76 | dCAG dye counter 35
NC1=[N+](Cc2ccccc2)C[C@H]2C(=C3CCCC[C@H]3n3c(=O)n(-c4ccccc4)c(=O)n32)N1	none (no result: MPTP inh, V-ATPase pH, B2AR ag, Granule exo inh, T cell HTS)
Cc1c(C)n(Cc2ccccc2)c2ccc(C(=O)O)cc12	none
CCn1c(COc2ccccc2)nnc1SCC(=O)Nc1ccc(Oc2ccccc2)cc1	none (no result: MPTP inh, V-ATPase pH, B2AR ag, Granule exo inh, T cell HTS)
CC(=O)Nc1ccc(-c2nc3cc(Cl)ccc3o2)cc1	none
COc1ccc(-c2[nH]c(-c3ccc(C(=O)O)cc3)nc2-c2ccccc2)cc1	none
O=C(O)CCC(=O)N1N=C(c2ccc(Br)cc2)CC1c1ccc(Br)cc1 (stereo not drawn)	rCAG RNA binder 38 | rCAG bind conf 51 | dCAG dye counter 14
C=CCN1[C@H](C)COc2cc(N3CCCC3)ccc2S1(=O)=O	none (no result: MPTP inh, V-ATPase pH, B2AR ag, Granule exo inh, T cell HTS)
Cc1cc(NS(=O)(=O)c2ccc(NC(=O)/C=C/c3c(F)cccc3Cl)cc2)no1	rCAG RNA binder 63 | rCAG bind conf 51 | dCAG dye counter 19
COc1ccc([C@@H]2CC=C(C(=O)O)[C@H](c3cccc(Cl)c3)N2S(=O)(=O)c2ccc(Cl)cc2)cc1	rCAG RNA binder 74 | rCAG bind conf 71 | dCAG dye counter 33 | DNA CAG DR inactive
O=C(NCC1CCN(C(=O)C(=O)c2cccs2)CC1)c1cccnc1	none (no result: MPTP inh, V-ATPase pH, B2AR ag, Granule exo inh, T cell HTS)
COc1ccc(/C=N/n2c(-c3n[nH]c4c3CCC4)n[nH]c2=S)cc1OC	none
CC(C)(C)S(=O)(=O)N1C[C@@H]2C(=C(CCO)C[C@@H]3C(=O)N(c4ccccc4)C(=O)[C@@H]32)[C@H]1CCO	none (no result: MPTP inh, V-ATPase pH, B2AR ag, Granule exo inh, T cell HTS)
O=C(CCN1C(=O)/C(=C/c2cccs2)SC1=S)Nc1cccc(C(=O)O)c1	rCAG RNA binder 60 | rCAG bind conf 52 | dCAG dye counter 18
